Measurements as given in PubChem BioAssay AID588767 (The Scripps Research Institute Molecular Screening Center, 2011).
Activity calls are given as the source filed them.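 The calls were made as follows: active = inhibition of at least 50% at 0.1 µM compound; inactive = inhibition below 50%.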

Target: Platelet-activating factor acetylhydrolase 2, cytoplasmic (Mus musculus) (UniProt Q8VDG7)
Assay: off-target mouse PAFAH2 activity blockade – cell lysate, gel-based competitive ABPP, fluorescence, selectivity assay for pPAFAH inhibitor project, late-stage follow-up (AID 588767)
Details: BW5147 T-cell soluble proteome, FP-Rh, stronger effect = higher value
In short: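 System – endogenous PAFAH2 within BW5147-derived murine T-cell soluble proteome · Probe or stimulus – Rhodamine-linked fluorophosphonate activity probe (FP-Rh), 1 µM final · Timing – compound pre-incubation 30 min and probe labelling 30 min, both 37 °C · Measured by – SDS-PAGE separation with in-gel rhodamine fluorescence scanning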

Sequence of Platelet-activating factor acetylhydrolase 2, cytoplasmic (Mus musculus) (Q8VDG7 whole entry, looked up): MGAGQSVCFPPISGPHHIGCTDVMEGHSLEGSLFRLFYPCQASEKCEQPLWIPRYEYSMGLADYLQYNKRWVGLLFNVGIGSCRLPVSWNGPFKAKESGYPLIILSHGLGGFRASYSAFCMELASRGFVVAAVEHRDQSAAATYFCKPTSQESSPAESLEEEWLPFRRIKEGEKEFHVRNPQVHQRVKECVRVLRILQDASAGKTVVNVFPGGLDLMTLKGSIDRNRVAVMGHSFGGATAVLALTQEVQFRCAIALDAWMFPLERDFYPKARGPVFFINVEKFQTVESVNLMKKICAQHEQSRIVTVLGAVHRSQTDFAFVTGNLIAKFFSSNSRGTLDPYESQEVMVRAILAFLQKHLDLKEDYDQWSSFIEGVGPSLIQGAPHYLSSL

SMILES | inhibition (at 0.1 µM) | inhibition (inhibition, at 1 µM) [%] | inhibition (inhibition, at 10 µM) [%]
COc1ccc2cc(-c3cnn(C(=O)N4CCCC4)n3)ccc2c1 | 100% | – | –
Cc1cc(N2CCN(C(=O)Oc3ccc(-c4ccccc4)cn3)CC2)c2ccccc2n1 | 0% (inactive) | 0 | 0
